Laboratory results from ChEMBL document CHEMBL4138301, “Discovery of Tetralones as Potent and Selective Inhibitors of Acyl-CoA:Diacylglycerol Acyltransferase 1” (ACS Med Chem Lett, 2018).
≈ marks a conversion by molar mass, not a printed value. Blank lines part the entries; values can stand above or below the compound they belong to.

Tests used:
[1] = Kinetic solubility of the compound in pION buffer at pH 7.4 measured after 18 hrs; format: physicochemical; settings: read-out: Kinetic_solubility
[2] = target: T1, Diacylglycerol O-acyltransferase 1 (Mus musculus) (UniProt Q9Z2A7); test: Inhibition of DGAT1 in mouse C2C12 cells at 300 nM using [14C] oleic acid as substrate measured after 20 mins by phosphorimaging method relative to control; format: cell-based
T1 sequence (whole entry): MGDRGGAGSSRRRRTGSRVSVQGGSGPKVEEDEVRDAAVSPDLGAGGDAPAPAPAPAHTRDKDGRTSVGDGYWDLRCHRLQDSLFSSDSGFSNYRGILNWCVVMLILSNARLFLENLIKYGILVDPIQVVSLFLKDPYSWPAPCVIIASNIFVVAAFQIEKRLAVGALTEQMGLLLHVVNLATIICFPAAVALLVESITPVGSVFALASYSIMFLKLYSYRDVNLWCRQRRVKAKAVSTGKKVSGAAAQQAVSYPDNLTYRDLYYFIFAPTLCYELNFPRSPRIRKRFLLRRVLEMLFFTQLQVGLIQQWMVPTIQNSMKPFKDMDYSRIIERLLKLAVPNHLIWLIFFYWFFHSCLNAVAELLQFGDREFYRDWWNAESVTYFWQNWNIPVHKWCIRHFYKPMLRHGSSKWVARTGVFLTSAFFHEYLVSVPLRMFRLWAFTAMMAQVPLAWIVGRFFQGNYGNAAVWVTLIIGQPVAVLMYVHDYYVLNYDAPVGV

[3] = target: Diacylglycerol O-acyltransferase 1 (Homo sapiens) (UniProt O75907); test: Inhibition of recombinant human DGAT1 expressed in baculovirus infected Sf9 insect microsomal membranes at 10 uM using C10-DAG and C10-CoA as substrate pretreated for 15 mins followed by substrate addition measured after 60 mins by CPM dye based fluorescence assay relative to control
Chain of Diacylglycerol O-acyltransferase 1 (Homo sapiens) (O75907 whole entry): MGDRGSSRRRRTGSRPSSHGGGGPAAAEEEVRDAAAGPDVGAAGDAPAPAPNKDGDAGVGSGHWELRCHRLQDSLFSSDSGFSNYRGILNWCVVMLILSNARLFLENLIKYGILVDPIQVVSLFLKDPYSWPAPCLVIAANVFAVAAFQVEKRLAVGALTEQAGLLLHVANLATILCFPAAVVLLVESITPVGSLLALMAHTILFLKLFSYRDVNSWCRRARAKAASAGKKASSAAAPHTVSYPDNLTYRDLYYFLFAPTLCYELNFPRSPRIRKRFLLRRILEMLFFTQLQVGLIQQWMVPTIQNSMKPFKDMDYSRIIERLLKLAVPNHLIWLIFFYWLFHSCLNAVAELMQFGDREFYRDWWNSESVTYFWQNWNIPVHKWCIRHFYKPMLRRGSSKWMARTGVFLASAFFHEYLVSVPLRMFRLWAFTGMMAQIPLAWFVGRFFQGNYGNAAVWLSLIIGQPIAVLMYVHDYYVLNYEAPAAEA

[4] = system: Mus musculus; test: In vivo inhibition of DGAT1 in corn oil-induced Swiss albino mouse hypertriglyceridemia model assessed as reduction in plasma triglyceride level at 0.3 mg/kg, po pretreated for 30 mins followed by coil oil challenge measured after 2.5 hrs relative to control; format: functional
Method in brief: (§1)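 Male Swiss Albino mice were fasted overnight, then dosed orally at 0.03, 0.1, 0.3, 1, 3 or 10 mg/kg. Thirty minutes later they received an oral corn oil bolus of 5 mL/kg.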

[5] = Plasma clearance in C57BL/6J mouse at 2.2 mg/kg, iv or 2.7 mg/kg, po; format: ADME, organism-based
Method in brief: (§2)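 Male animals, n = 3 per species: C57BL/6J mouse at 2.2 mg/kg IV and 2.7 mg/kg PO; Sprague–Dawley rat at 1 mg/kg IV and 2 mg/kg PO; Beagle dog at 1.8 mg/kg IV and 5.3 mg/kg PO. Plasma clearance, Vss, IV half-life and oral %F were derived from the plasma profiles.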

[6] = Volume of distribution at steady state in C57BL/6J mouse at 2.2 mg/kg, iv or 2.7 mg/kg, po; format: ADME, organism-based; settings: in vivo, read-out: Vdss
Method in brief: (§3)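 Male animals, n = 3 per species. Each was given a single intravenous dose and a separate oral dose, at the species-specific levels in the line. Plasma clearance, steady-state volume of distribution, IV half-life and oral bioavailability were derived from these studies.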

[7] = Half life in C57BL/6J mouse at 2.2 mg/kg, iv; format: ADME, organism-based; settings: in vivo; method in brief: as §2
[8] = Oral bioavailability in C57BL/6J mouse at 2.7 mg/kg; format: ADME, organism-based; settings: in vivo; method in brief: as §2
[9] = Plasma clearance in Sprague-Dawley rat at 1 mg/kg, iv or 2 mg/kg, po; format: ADME, organism-based; method in brief: as §2
[10] = Volume of distribution at steady state in Sprague-Dawley rat at 1 mg/kg, iv or 2 mg/kg, po; format: ADME, organism-based; settings: in vivo, read-out: Vdss; method in brief: as §3
[11] = Half life in Sprague-Dawley rat at 1 mg/kg, iv; format: ADME, organism-based; settings: in vivo; method in brief: as §2
[12] = Oral bioavailability in Sprague-Dawley rat at 2 mg/kg; format: ADME, organism-based; settings: in vivo; method in brief: as §2
[13] = Plasma clearance in Beagle dog at 1.8 mg/kg, iv or 5.3 mg/kg, po; format: ADME, organism-based, Canis lupus familiaris; method in brief: as §2
[14] = Volume of distribution at steady state in Beagle dog at 1.8 mg/kg, iv or 5.3 mg/kg, po; format: ADME, organism-based, Canis lupus familiaris; settings: in vivo, read-out: Vdss; method in brief: as §3
[15] = Half life in Beagle dog at 1.8 mg/kg, iv; format: ADME, organism-based, Canis lupus familiaris; settings: in vivo; method in brief: as §2
[16] = Oral bioavailability in Beagle dog at 5.3 mg/kg; format: ADME, organism-based, Canis lupus familiaris; settings: in vivo; method in brief: as §2
[17] = system: Mus musculus; test: In vivo inhibition of DGAT1 in corn oil-induced Swiss albino mouse hypertriglyceridemia model assessed as reduction in plasma triglyceride level at 0.03 mg/kg, po pretreated for 30 mins followed by coil oil challenge measured after 2.5 hrs relative to control; format: functional; method in brief: as §1
[18] = system: Mus musculus; test: In vivo inhibition of DGAT1 in corn oil-induced Swiss albino mouse hypertriglyceridemia model assessed as reduction in plasma triglyceride level at 0.1 mg/kg, po pretreated for 30 mins followed by coil oil challenge measured after 2.5 hrs relative to control; format: functional; method in brief: as §1
[19] = system: Mus musculus; test: In vivo inhibition of DGAT1 in corn oil-induced Swiss albino mouse hypertriglyceridemia model assessed as reduction in plasma triglyceride level at 1 mg/kg, po pretreated for 30 mins followed by coil oil challenge measured after 2.5 hrs relative to control; format: functional; method in brief: as §1
[20] = system: Mus musculus; test: In vivo inhibition of DGAT1 in corn oil-induced Swiss albino mouse hypertriglyceridemia model assessed as reduction in plasma triglyceride level at 3 mg/kg, po pretreated for 30 mins followed by coil oil challenge measured after 2.5 hrs relative to control; format: functional; method in brief: as §1
[21] = system: Mus musculus; test: In vivo inhibition of DGAT1 in corn oil-induced Swiss albino mouse hypertriglyceridemia model assessed as reduction in plasma triglyceride level at 10 mg/kg, po pretreated for 30 mins followed by coil oil challenge measured after 2.5 hrs relative to control; format: functional; method in brief: as §1
[22] = system: Salmonella typhimurium; test: Mutagenicity in Salmonella typhimurium TA1535 in presence of S9 fraction by Ames test; format: toxicity, organism-based; settings: salmonella enterica subsp. enterica serovar typhimurium
[23] = system: Salmonella typhimurium; test: Mutagenicity in Salmonella typhimurium TA1537 in presence of S9 fraction by Ames test; format: toxicity, organism-based; settings: salmonella enterica subsp. enterica serovar typhimurium
[24] = system: Salmonella typhimurium; test: Mutagenicity in Salmonella typhimurium TA98 in presence of S9 fraction by Ames test; format: toxicity, organism-based; settings: salmonella enterica subsp. enterica serovar typhimurium
[25] = system: Salmonella typhimurium; test: Mutagenicity in Salmonella typhimurium TA100 in presence of S9 fraction by Ames test; format: toxicity, organism-based; settings: salmonella enterica subsp. enterica serovar typhimurium
[26] = system: Escherichia coli; test: Mutagenicity in Escherichia coli WP2uvrA in presence of S9 fraction by Ames test; format: toxicity, organism-based
[27] = system: Salmonella typhimurium; test: Mutagenicity in Salmonella typhimurium TA1535 in absence of S9 fraction by Ames test; format: toxicity, organism-based; settings: salmonella enterica subsp. enterica serovar typhimurium
[28] = system: Salmonella typhimurium; test: Mutagenicity in Salmonella typhimurium TA1537 in absence of S9 fraction by Ames test; format: toxicity, organism-based; settings: salmonella enterica subsp. enterica serovar typhimurium
[29] = system: Salmonella typhimurium; test: Mutagenicity in Salmonella typhimurium TA98 in absence of S9 fraction by Ames test; format: toxicity, organism-based; settings: salmonella enterica subsp. enterica serovar typhimurium
[30] = system: Salmonella typhimurium; test: Mutagenicity in Salmonella typhimurium TA100 in absence of S9 fraction by Ames test; format: toxicity, organism-based; settings: salmonella enterica subsp. enterica serovar typhimurium
[31] = system: Escherichia coli; test: Mutagenicity in Escherichia coli WP2uvrA in absence of S9 fraction by Ames test; format: toxicity, organism-based
[32] = species: Mus musculus; test: animal or person; settings: Swiss, po

SMILES: CCC1(CC(=O)O)CCc2cc(-c3ccc(NC(=O)Nc4cccc(C)c4)cc3)ccc2C1=O (stereo not drawn)
solubility kinetic at 18 h [1]: 6 µg/mL (≈ 13.1 µM)

SMILES: O=C(O)CC1(F)CCc2cc(-c3ccc(NC(=O)Nc4ccccc4)cc3)ccc2C1=O (stereo not drawn)
solubility kinetic at 18 h [1]: 31 µg/mL (≈ 71.7 µM)
inhibition [3]: 84%

SMILES: CCC1(CC(=O)O)CCc2cc(-c3ccc(NC(=O)Nc4cccc(OC)c4)cc3)ccc2C1=O (stereo not drawn)
solubility kinetic at 18 h [1]: 6 µg/mL (≈ 12.7 µM)

SMILES: CCC1(CC(=O)O)CCc2cc(-c3ccc(NC(=O)Nc4cccc(Cl)c4)cc3)ccc2C1=O (stereo not drawn)
solubility kinetic at 18 h [1]: 101 µg/mL (≈ 212 µM)

SMILES: CC1(CC(=O)O)CCc2cc(-c3ccc(NC(=O)Nc4cccc(C(F)(F)F)c4)cc3)ccc2C1=O (stereo not drawn)
solubility kinetic at 18 h [1]: 72 µg/mL (≈ 145 µM)

SMILES: Nc1ncnc2c1C(=O)N(c1ccc([C@H]3CC[C@H](CC(=O)O)CC3)cc1)CCO2 [PF-04620110]
inhibition in vivo at 0.3 mg/kg [4]: 94%

SMILES: CCC1(CC(=O)O)CCc2cc(-c3ccc(NC(=O)Nc4ccccc4)cc3)ccc2C1=O (stereo not drawn)
solubility kinetic at 18 h [1]: 34 µg/mL (≈ 76.8 µM)

SMILES: Cc1cccc(NC(=O)Nc2ccc(-c3ccc4c(c3)CCC(C)(CC(=O)O)C4=O)cc2)c1 (stereo not drawn)
solubility kinetic at 18 h [1]: 103 µg/mL (≈ 233 µM)

SMILES: CC1(CC(=O)O)CCc2cc(-c3ccc(NC(=O)Nc4cccc(Cl)c4)cc3)ccc2C1=O (stereo not drawn)
solubility kinetic at 18 h [1]: 75 µg/mL (≈ 162 µM)

SMILES: CC[C@@]1(CC(=O)O)CCc2cc(-c3ccc(NC(=O)Nc4cccc(C(F)(F)F)c4)cc3Cl)ccc2C1=O
solubility kinetic at 18 h [1]: 151 µg/mL (≈ 277 µM)
bioavailability [12]: 23%

Second part, led by results:

solubility kinetic at 18 h [1]: 100 µg/mL (≈ 210 µM)
inhibition [2]: 72%
SMILES: CCC1(CC(=O)O)CCc2cc(-c3ccc(NC(=O)Nc4ccc(Cl)cc4)cc3)ccc2C1=O (racemic)

solubility kinetic at 18 h [1]: 46 µg/mL (≈ 90.1 µM)
SMILES: CCC1(CC(=O)O)CCc2cc(-c3ccc(NC(=O)Nc4ccc(C(F)(F)F)cc4)cc3)ccc2C1=O (stereo not drawn)

solubility kinetic at 18 h [1]: 38 µg/mL (≈ 82.5 µM)
SMILES: CCC1(CC(=O)O)CCc2cc(-c3ccc(NC(=O)Nc4cccc(F)c4)cc3)ccc2C1=O (stereo not drawn)

solubility kinetic at 18 h [1]: 26 µg/mL (≈ 50.9 µM)
SMILES: CCC1(CC(=O)O)CCc2cc(-c3ccc(NC(=O)Nc4ccccc4C(F)(F)F)cc3)ccc2C1=O (stereo not drawn)

solubility kinetic at 18 h [1]: 78 µg/mL (≈ 153 µM)
inhibition [2]: 75%
clearance [5]: 42.3 mL/min/kg
Vd [6]: 2.4 L/kg
half-life [7]: 2.6 h
bioavailability [8]: 54%
clearance [9]: 6.3 mL/min/kg
Vd [10]: 1 L/kg
half-life [11]: 3.9 h
bioavailability [12]: 87%
clearance [13]: 4.6 mL/min/kg
Vd [14]: 0.6 L/kg
half-life [15]: 4.6 h
bioavailability [16]: 149%
SMILES: CC[C@@]1(CC(=O)O)CCc2cc(-c3ccc(NC(=O)Nc4cccc(C(F)(F)F)c4)cc3)ccc2C1=O
inhibition in vivo at 0.03 mg/kg [17]: 19%
inhibition in vivo at 0.1 mg/kg [18]: 33%
inhibition in vivo at 0.3 mg/kg [4]: 60%
inhibition in vivo at 1 mg/kg [19]: 71%
inhibition in vivo at 3 mg/kg [20]: 91%
inhibition in vivo at 10 mg/kg [21]: 99%
Activity [22]: Non-Toxic
Activity [23]: Non-Toxic
Activity [24]: Non-Toxic
Activity [25]: Non-Toxic
Activity [26]: Non-Toxic
Activity [27]: Non-Toxic
Activity [28]: Non-Toxic
Activity [29]: Non-Toxic
Activity [30]: Non-Toxic
Activity [31]: Non-Toxic
ED50 [32]: 0.23 mg/kg
